Legend:
Canis familiaris [1] = experiment: Conduction time was determined by intraduodenal administration of two dosages of 10 mg/kg of compound in anesthetized dogs. Value was reported for experiment 2; format: functional, Canis lupus familiaris
How it was run: (§1)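 Anesthetized dogs; compound given intraduodenally, generally as two doses, the second a cumulative (high) dose. LV functional refractory period and conduction time measured 15, 30 and 45 min after dosing; heart rate and blood pressure measured during nonpacing intervals. Values are % change from control, given per individual animal. Active if FRP or CT prolonged by ≥12%.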

Canis familiaris [2] = experiment: Conduction time was determined by intraduodenal administration of two dosages of 10 mg/kg (high dose) of compound in anesthetized dogs. Value was reported for experiment 1; format: functional, Canis lupus familiaris; how it was run: as §1
Canis familiaris [3] = experiment: Conduction time was determined by intraduodenal administration of two dosages of 3 mg/kg (low dose) of compound in anesthetized dogs. Value was reported for experiment 1; format: functional, Canis lupus familiaris; how it was run: as §1
Canis familiaris [4] = experiment: Heart rate was determined by intraduodenal administration of two dosages of 3 mg/kg of (low dose) compound in anesthetized dogs. Value was reported for experiment 1; format: functional, Canis lupus familiaris; how it was run: as §1
Canis familiaris [5] = experiment: Heart rate was determined by intraduodenal administration of two dosages of 10 mg/kg of (high dose) compound in anesthetized dogs. Value was reported for experiment 1; format: functional, Canis lupus familiaris; how it was run: as §1
Canis familiaris [6] = experiment: Heart rate was determined by intraduodenal administration of two dosages of 10 mg/kg of compound in anesthetized dogs. Value was reported for experiment 2; format: functional, Canis lupus familiaris; how it was run: as §1
Canis familiaris [7] = experiment: Left ventricular refractory period was determined by intraduodenal administration of two dosages of 10 mg/kg of (high dose) compound in anesthetized dogs. Value was reported for experiment 1; format: functional, Canis lupus familiaris, Cardiac ventricle
How it was run: (§2)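 Anesthetized dogs received two intraduodenal doses, the second cumulative (low dose/high dose). Left ventricular FRP and CT were measured 15, 30 and 45 min after dosing. Heart rate and mean blood pressure were taken during nonpacing intervals. Values are percent change from control. The vehicle was 5% dextrose in water/tragacanth. Activity was defined as ≥12% prolongation of FRP or CT.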

Canis familiaris [8] = experiment: Left ventricular refractory period was determined by intraduodenal administration of two dosages of 10 mg/kg of compound in anesthetized dogs. Value was reported for experiment 2; format: functional, Canis lupus familiaris, Cardiac ventricle
Canis familiaris [9] = experiment: Left ventricular refractory period was determined by intraduodenal administration of two dosages of 3 mg/kg of (low dose) compound in anesthetized dogs. Value was reported for experiment 1; format: functional, Canis lupus familiaris, Cardiac ventricle; how it was run: as §2
Canis familiaris [10] = experiment: Mean arterial blood pressure was determined by intraduodenal administration of two dosages of 10 mg/kg of (high dose) compound in anesthetized dogs. Value was reported for experiment 1; format: functional, Canis lupus familiaris; how it was run: as §2
Canis familiaris [11] = experiment: Mean arterial blood pressure was determined by intraduodenal administration of two dosages of 10 mg/kg of compound in anesthetized dogs. Value was reported for experiment 2; format: functional, Canis lupus familiaris; how it was run: as §2
Canis familiaris [12] = experiment: Mean arterial blood pressure was determined by intraduodenal administration of two dosages of 3 mg/kg of (low dose) compound in anesthetized dogs. Value was reported for experiment 1; format: functional, Canis lupus familiaris; how it was run: as §2
Canis familiaris [13] = organism: Canis familiaris; experiment: In vitro electrophysiological evaluation in canine cardiac ventricular muscle reported as % change for the functional refractory period (FRP) concentration range of 0.1-30 uM; design: species or system Canis lupus familiaris, Muscle tissue
How it was run: (§3)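 Canine right ventricle and papillary muscle strips in oxygenated Tyrode's solution, fitted with stimulating and recording electrodes. The extra-stimulus conduction-interval method was adapted for in vitro use. FRP and CT were read from a conduction-interval curve before and after various compound concentrations, and expressed as percent change from control. Compounds were taken from 10 mM deionized-water stock into Tyrode's. Each strip was used once as its own control.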

Canis familiaris [14] = organism: Canis familiaris; experiment: In vitro electrophysiological evaluation in canine cardiac ventricular muscle reported as maximum % change for conduction time(CT) at 0.1-30 uM concentration range; Minimal (<IO%increase or a decrease in CT); format: functional, Canis lupus familiaris, Muscle tissue; how it was run: as §3
Canis familiaris [15] = organism: Canis familiaris; experiment: In vitro electrophysiological evaluation in canine cardiac ventricular muscle reported as % change for conduction time(CT) at 0.1-30 uM concentration range; Minimal (<IO%increase or a decrease in CT); format: functional, Canis lupus familiaris, Muscle tissue
Canis familiaris [16] = organism: Canis familiaris; experiment: In vitro electrophysiological evaluation in canine cardiac Purkinje fibres reported as percent change Vmax concentration range of 0.1-10 uM; Minimal (<IO%increase or a decrease in CT); format: functional; settings: Canis lupus familiaris; Purkinje fiber
How it was run: (§4)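 Canine cardiac Purkinje fibres, intracellular microelectrode recording, paced at a basic cycle length of 1 s. APD95 and Vmax read simultaneously. Compound: 10 mM stock in deionized water, diluted into Tyrode's solution, tested over the stated concentration range. Each fibre used once as its own control. Result is % change from control, given at 10 µM or as the maximum with its concentration. M = <10% decrease or an increase in Vmax.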

Canis familiaris [17] = organism: Canis familiaris; experiment: In vitro electrophysiological evaluation in canine cardiac Purkinje fibres reported as percent change Vmax concentration range of 0.1-30 uM; Minimal (<IO%increase or a decrease in CT); format: functional; settings: Canis lupus familiaris; Purkinje fiber; how it was run: as §4
Canis familiaris [18] = organism: Canis familiaris; experiment: In vitro electrophysiological evaluation in canine cardiac ventricular muscle reported as maximum % change for functional refractory period (FRP) at 0.1-30 uM concentration range; design: species or system Canis lupus familiaris, Muscle tissue; how it was run: as §3
Canis familiaris [19] = organism: Canis familiaris; experiment: In vitro electrophysiological evaluation in canine cardiac Purkinje fibres reported as maximum percent change Vmax concentration range of 0.1-10 uM; Minimal (<IO%increase or a decrease in CT); format: functional; settings: Canis lupus familiaris; Purkinje fiber; how it was run: as §4
Canis familiaris [20] = organism: Canis familiaris; experiment: In vitro electrophysiological evaluation in canine cardiac Purkinje fibres reported as maximum percent change Vmax concentration range of 0.1-30 uM; Minimal (<IO%increase or a decrease in CT); format: functional; settings: Canis lupus familiaris; Purkinje fiber; how it was run: as §4
Canis familiaris [21] = organism: Canis familiaris; experiment: In vitro electrophysiological activity in canine cardiac Purkinje fibres given as maximum % change for action potential duration at 0.1-10 uM concentration; format: functional, Canis lupus familiaris, Purkinje fiber
How it was run: (§5)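 Canine cardiac Purkinje fibres, intracellular recording at 1 s basic cycle length, over cumulative concentration ranges. Compound 10 mM stock in deionized water diluted into Tyrode's. Each fibre used once as its own control. Value is the maximum % change from control in APD at 95% repolarization, with the concentration where it occurred; both values given if a biphasic response (>20% reversal) occurred.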

Canis familiaris [22] = organism: Canis familiaris; experiment: In vitro electrophysiological evaluation in canine cardiac Purkinje fibres reported as % change for action potential duration at 0.1-10 uM concentration range; format: functional, Canis lupus familiaris, Purkinje fiber; how it was run: as §4
Canis familiaris [23] = organism: Canis familiaris; experiment: In vitro electrophysiological evaluation in canine cardiac Purkinje fibres reported as % change for action potential duration at 0.1-30 uM concentration range; format: functional, Canis lupus familiaris, Purkinje fiber; how it was run: as §4
Canis familiaris [24] = organism: Canis familiaris; experiment: In vitro electrophysiological activity in canine cardiac Purkinje fibres given as maximum % change for action potential duration at 0.1-30 uM concentration; format: functional, Canis lupus familiaris, Purkinje fiber; how it was run: as §5
Canis familiaris [25] = experiment: Effective dose administered intravenously to elicit Antiarrhythmic efficacy in anesthetized dogs was reported. Value in parenthesis indicates no. of animals effective at that dose.; format: functional, Canis lupus familiaris, Heart
How it was run: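 Dogs are anesthetized and the chest reopened. Stimulating and recording electrodes go on the myocardium. Reproducible PES-induced sustained VT or VF is confirmed first; SVT is ended by burst pacing and VF by DC countershock. Compound is given iv in 0.9% saline and inducibility retested. A dose counts as effective when SVT/VF cannot be reinduced in two of three animals.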

CCCCCCC[N+]12CCC(CC1)/C(=C/Cc1ccc(Cl)cc1)C2.[Br-]
CT (Canis familiaris [1]): 5%
CT (Canis familiaris [2]): -5%
CT (Canis familiaris [3]): 0%
HR (Canis familiaris [4]): 5%
HR (Canis familiaris [5]): -9%
HR (Canis familiaris [6]): -13%
LV FRP (Canis familiaris [7]): 15%
LV FRP (Canis familiaris [8]): 16%
LV FRP (Canis familiaris [9]): 2%
Mean blood pressure (Canis familiaris [10]): 15%
Mean blood pressure (Canis familiaris [11]): 42%
Mean blood pressure (Canis familiaris [12]): 5%
FRP (Canis familiaris [13]): 21%
CT (Canis familiaris [14]): <10%
CT (Canis familiaris [15]): <10%
Vmax (Canis familiaris [16]): < 10%
Vmax (Canis familiaris [17]): < 10%
FRP (Canis familiaris [18]): 30%
Vmax (Canis familiaris [19]): < 10%
Vmax (Canis familiaris [20]): < 10%
APD95 (Canis familiaris [21]): 50%
APD95 (Canis familiaris [22]): 40%
APD95 (Canis familiaris [23]): 64%
APD95 (Canis familiaris [24]): 64%
Effective dose (Canis familiaris [25]): 0.3 mg/kg

Reference: ChEMBL document CHEMBL1123566, “Synthesis and cardiac electrophysiological activity of 2- and 3-[(substituted phenyl)alkyl]quinuclidines. Structure-activity relationships” (1987)
